LMPTP inh: LMPTP (human) inhibition; recombinant LMPTP-A, OMFP fluorogenic substrate, fluorescence intensity; inhibition, % at 20 µM; hit rate 0.22% among 360,000; AID 651560;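 active means compounds that cut the enzyme signal by at least half of the control window in the single-dose screen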;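 further: plate controls were DMSO wells with enzyme plus substrate for no effect and substrate without enzyme for full effect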
Target sequence (P24666 whole entry, looked up): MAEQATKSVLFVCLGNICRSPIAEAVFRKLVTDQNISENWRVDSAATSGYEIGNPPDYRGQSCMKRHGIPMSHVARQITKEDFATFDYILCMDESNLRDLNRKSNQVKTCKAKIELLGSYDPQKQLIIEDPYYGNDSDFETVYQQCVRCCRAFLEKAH
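Test system: LMPTP-A phosphatase enzyme. Amount: LMPTP-A at 0.625 nM final in the reaction. Reagent: OMFP substrate, 400 µM final. Times: 50 min at room temperature. Signal: endpoint fluorescence intensity from OMFP dephosphorylation. Read-out basis: % inhibition. Benchmarks: no-enzyme and uninhibited controls.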
STEP block: inhibitors of human striatal-enriched phosphatase STEP; recombinant STEP, OMFP fluorogenic substrate, fluorescence; inhibition, % at 20 µM; hit rate 0.25% among 360,000; AID 588621;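 active means inhibition at 20 µM, scaled per plate between control wells, above about 37%, limit read from the data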;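 further: 0% = DMSO with enzyme and substrate and 100% = substrate only without enzyme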
Target sequence (P54829 whole entry, looked up): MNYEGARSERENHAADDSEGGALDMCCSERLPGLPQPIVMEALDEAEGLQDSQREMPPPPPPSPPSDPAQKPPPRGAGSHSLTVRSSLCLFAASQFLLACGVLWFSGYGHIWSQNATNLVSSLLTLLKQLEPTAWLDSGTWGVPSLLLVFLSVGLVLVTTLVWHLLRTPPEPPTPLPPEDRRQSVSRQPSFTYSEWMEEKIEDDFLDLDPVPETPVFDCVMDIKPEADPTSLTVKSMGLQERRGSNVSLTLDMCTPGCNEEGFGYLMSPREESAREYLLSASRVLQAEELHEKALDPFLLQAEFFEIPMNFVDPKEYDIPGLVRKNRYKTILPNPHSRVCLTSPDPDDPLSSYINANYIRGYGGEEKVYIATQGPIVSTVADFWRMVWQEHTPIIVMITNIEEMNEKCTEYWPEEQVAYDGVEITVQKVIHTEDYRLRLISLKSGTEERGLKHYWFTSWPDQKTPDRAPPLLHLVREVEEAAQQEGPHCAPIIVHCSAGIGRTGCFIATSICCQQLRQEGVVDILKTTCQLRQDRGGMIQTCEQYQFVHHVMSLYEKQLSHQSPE
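Assay system: isolated STEP enzyme / Timing: 20 min at room temperature, dark / Doses: 20 µM, 1% DMSO / Technique: fluorescence intensity, excitation 480 nm, emission 540 nm / Reagent: fluorogenic phosphatase substrate OMFP at 25 µM final / Measure: percent inhibition scaled to no-enzyme and uninhibited-enzyme controls, plate-pattern corrected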
Scp1 inh: inhibitors of human Scp-1 phosphatase; Q9GZU7; Recombinant Scp1, phosphopeptide, malachite green phosphate absorbance; inhibition, % at 20 µM; hit rate 0.88% among 340,000; AID 493091;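 active means inhibition above about 50% at 20 µM, limit read from the data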;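 further: plate controls were DMSO wells with enzyme for no effect and wells lacking enzyme for full effect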
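System: truncated SCP-1 phosphatase (76-261aa); medium: Tris acetate buffer pH 5.5 with MgCl2 and Tween-20; incubation: 45 min room-temperature reaction, 5 min colour, 30 min stabiliser; compound: single 20 µM dose, 1% DMSO; reagent: Phosphorylated 17-residue peptide substrate; read-out: % inhibition at 20 µM; technique: colorimetric free-phosphate detection, absorbance 630 nm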
CSN deneddyl inh: blocks human CSN-mediated cullin deneddylation. Purified CSN, SCF-Nedd8-OG deneddylation, fluorescence polarization. inhibition, % at 12.5 µM. hit rate 0.38% among 360,000;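 active means pattern-corrected inhibition above about 35%, with an unprinted fluorescence ratio check between 0.5 and 1.5, limit read from the data, passing the limit was not always enough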;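 further: 0% = enzyme with substrate and 100% = substrate without enzyme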
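assay system = purified human Csn5 enzyme expressed in HEK293T cells | amount = 0.24 nM enzyme | buffer or medium = Tris/NaCl/DTT buffer, pH 7.5 | reagent = 10 nM SCFSkp2-Nedd8OG | compound = one concentration, 12.5 µM, 0.25% DMSO | times = 90 min reaction at room temperature | signal = FP | read-out basis = % inhibition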
DNMT1 block: DNMT1 (human) enzyme inhibition; inhibition (reported as % activation of signal), % at 10 µM; hit rate 0.83% among 360,000; DNMT1 molecular beacon, Hinp1I cleavage, fluorescence; P26358; in the data active means inhibition above about 50%
SUMO1-SIM PPI: alters human SUMO1 binding to SIM partners. hit rate 0.33% among 360,000. SUMO1 binding to a labelled peptide, TR-FRET, 1 h. inhibition, % at 20 µM. AID 602429; in the data active means inhibition above about 37%
Scp1 confirm: Scp-1 (human) inhibition, single-dose confirmed; shares compounds with Scp1 inh; recombinant SCP-1 catalytic domain, phosphate release, malachite green absorbance; inhibition, % at 20 µM; hit rate 61% among 2,500;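 further: plate controls were DMSO with enzyme for no effect and buffer wells lacking enzyme for full effect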
MG interference: colorimetric interference in Scp-1 counter-screen; shares compounds with Scp1 inh; Colorimetric interference counterscreen, malachite green absorbance 630 nm; apparent inhibition (interference), % at 20 µM; 2,500 tested, under 10 active; AID 540313;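 further: compounds added after enzyme reaction finished so only phosphate colour detection is probed; plate controls were DMSO wells with completed Scp-1 reaction for no effect and substrate wells lacking enzyme for full effect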
Scp1 DSF: Scp-1 (human) binding by thermal shift; shares compounds with Scp1 inh; Recombinant SCP1, Sypro Orange thermal shift Tm; thermal shift relative to vanadate control, % at 40 µM; hit rate 25% among 1,500;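 active means substances whose mean melting-temperature shift, as a percentage of the reference inhibitor's shift, reaches about 5.3%, limit read from the data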;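 further: 0% = Tm of DMSO wells and 100% = Tm with sodium orthovanadate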
The depositor's hits bear a star; . = not tested or not shown. Sampled rows, rich in hits. Any-hit rate of the full collection: about 1.9%.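 How the source made its calls, unless noted: active means inhibition of at least 30% at 20 µM; inactive means the rest.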

SMILES	LMPTP inh	STEP block	Scp1 inh	CSN deneddyl inh	DNMT1 block	SUMO1-SIM PPI	Scp1 confirm	MG interference	others
O=C(CCN1C(=O)/C(=C/c2ccc3c(c2)OCO3)SC1=S)Nc1ccc(C(=O)O)cc1	92*	18	84*	9	5	4	71*	-11	Scp1 DSF=8.7*
Cc1nc2ccc(C(=O)O)cc2c2c1CC(C)S2 (stereo not drawn)	0	7	79*	23	54*	16	61*	-10	Scp1 DSF=4
CCCc1n(CC(O)COC2CCCCC2)c2ccccc2[n+]1C (stereo not drawn)	-1	1	100*	4	-1	1	77*	-7	Scp1 DSF=-23
Cc1ccc(/C=N/NC(=O)c2ccc(NC(=O)c3ccc(Cl)cc3)cc2)o1	41	3	3	1	27	4	.	.
O=C(COC(=O)c1ccco1)NCc1ccco1	-1	-3	0	-1	0	1	.	.
Cc1cc(C)c2c(c1)CC(C)(C)CC2=O	0	-1	7	-3	2	-1	.	.
O=C(CCCCCNC(=O)c1ccccc1)N/N=C/c1ccco1	0	0	52*	9	19	-4	32*	-11	Scp1 DSF=-11
O=C(N/N=C/c1cccc(Br)c1)c1ccc(Br)cc1	60*	21	104*	14	28	-4	76*	-13	Scp1 DSF=-7
O=C(CCC(=O)Nc1ccc(F)cc1)N/N=C/c1ccc(O)cc1O	-1	-1	-4	5	-1	3	.	.
CS(=O)(=O)c1ccc(-c2sc3cc4c(cc3c2C(=O)NN2CCOCC2)OCO4)cc1	-1	-1	101*	1	5	-18	86*	-7	Scp1 DSF=-20
O=C(NNC(=O)c1cc(-c2ccccc2)n(-c2ccccc2)n1)c1cccc([N+](=O)[O-])c1	0	0	-9	-6	-1	-11	.	.
Cc1cc(C)c(C#N)c(Cl)n1	-1	-1	66*	-6	0	4	-25	-21
Cc1ccc(NC(=O)c2c(C(F)(F)F)nn(C)c2Cl)cc1C	0	1	-7	0	0	2	.	.
O=c1oc2c(-c3ccc([N+](=O)[O-])cc3)cc(O)cc2s1	46	20	103*	17	11	67*	66*	-23	Scp1 DSF=10*
CCOc1cccc(/C=N/NC(=O)CC2C(=O)NN=C2C)c1O (stereo not drawn)	-1	2	-9	7	0	2	-6	-11
COc1cc(/C=C2/SC(=S)N(Cc3ccccc3)C2=O)ccc1OCC(=O)O	3	7	-10	11	1	-11	.	.
N=c1nc2n(cc1F)C1OC(CO)C(O)C1O2 (stereo not drawn)	1	-2	72*	-2	-1	2	-1	-7
COCCNC(=O)Cn1cc(/C=C(\C#N)C(=O)NC2CCCC2)c2ccccc21	-2	1	-4	-1	1	-16	.	.
C/C(=N\NC(=O)c1nnn(-c2nonc2N)c1CSc1ccccc1)c1ccc2c(c1)OCO2	-1	0	-4	-1	10	2	.	.
Cc1ccc(S(=O)(=O)N2CCN(C(=O)c3ccc4ccccc4n3)CC2)c(C)c1	1	0	2	3	0	2	.	.
Cc1cccc(NC(=O)CNC(=O)Cn2ncc(Cl)c(Cl)c2=O)c1C	12	8	93*	16	83*	11	.	.
Cc1c(CCC(=O)O)c(=O)oc2c(C)c3occ(-c4ccc(Cl)cc4)c3cc12	88*	35	64*	15	4	37	77*	-23	Scp1 DSF=-18
CCN(CC)c1ccc(C2CC(=O)Nc3cc(OC)c(OC)cc32)cc1 (stereo not drawn)	-1	1	-9	-2	2	-1	.	.
CCOc1ccc(C/C(N)=N/n2cnnc2)cc1	-1	-1	-7	-2	5	2	.	.
O=C(c1ccc(Cl)cc1)c1ccc(Oc2cc(NN3CCCCC3)c([N+](=O)[O-])cc2[N+](=O)[O-])cc1	0	0	-6	-4	7	-9	.	.
SMILES	LMPTP inh	STEP block	Scp1 inh	CSN deneddyl inh	DNMT1 block	SUMO1-SIM PPI	Scp1 confirm	MG interference	others
O=C(Nc1ccnc(=O)[nH]1)c1sc2ccccc2c1Cl	9	6	98*	8	1	-16	67*	-15	Scp1 DSF=-13
CCN1CCN(Cc2ccc(NC(=O)CC3Oc4ccc(C)cc4NC3=O)cc2)CC1 (stereo not drawn)	0	-1	-12	-4	0	-2	.	.
CCOc1cc(/C=N/NC(=O)CSc2nnc(C)s2)ccc1OCc1ccccc1Cl	1	0	78*	6	-6	-4	37*	-20	Scp1 DSF=-7
O=C(NN1C(=O)/C(=C/c2ccc(O)cc2)SC1=S)c1ccccc1O	1	-3	-17	101	-2	-39	.	.
O=C(Cn1c(=O)oc2cc(S(=O)(=O)N3CCCCCC3)ccc21)NC1CCCCCCC1	2	2	101*	3	24	9	54*	-9	Scp1 DSF=-13
CC(c1ccccc1)N1C(=O)/C(=C/c2ccncc2)SC1=S (stereo not drawn)	0	2	-11	2	0	-12	.	.
O=C(O)c1cc(-c2ccc(/C=N/NC(=S)Nc3ccccc3)o2)ccc1Cl	1	1	52*	8	18	22	59*	-2	Scp1 DSF=12*
COc1ccc(Cl)cc1NC(=O)c1nnn(CC(=O)Nc2ccc(C)c(C)c2)c1N	-1	2	-6	-2	47	3	.	.
CC1CCCC(NC(=O)NC(=O)COC(=O)C2=NN(c3ccccc3)C(=O)CC2)C1C (stereo not drawn)	0	2	-4	2	2	-2	.	.
C/C=C/C=C\C(=O)Nc1cccc(C2=NOC3(C2)C[C@H](C(N)=O)N(C(=O)/C=C/C)C3)c1 (stereo partly drawn)	0	0	22	5	-19	10	.	.

Screening data from PubChem.
